Among the data in ChEMBL document CHEMBL1140448 (J Med Chem, 2005) are Inhibition and IC50 values, retold here.

The species entered for test [1] is Rattus norvegicus. Kind of test: Percent inhibition on GH release from rat pituitary cells. It is filed as functional, Pituitary gland cell. More on the design: concentration or dose not given beside the values. In short, it runs like this:
(§1)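 Anterior pituitaries from female Wistar rats (180-200 g) dispersed with dispase. Cells seeded at (0.5-5) × 10^5 per well in MEM with 10% FCS and attached at least 3 days. Then 4 h incubation with or without analogue plus 10 nM GHRH, four dishes per group. Rat GH and PRL measured by commercial assay; response given as % change versus untreated control dishes.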

The species named for test [2] is Rattus norvegicus. Nature of the test: Percent inhibition on PRL release from rat pituitary cells. It is filed as functional, Pituitary gland cell. More on the design: concentration or dose not given beside the values. A digest of the protocol: as §1
Test [3] deals with Somatostatin receptor type 2 (Homo sapiens, UniProt P30874). Kind of test: Inhibitory concentration against human somatostatin receptor type 2 in CC531 cells. It is filed as cell-based. In short, it runs like this: (§2)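 Competitive binding on membranes (25-50 µg protein) from stably transfected cells expressing one human sst subtype: CC531 for sst2, CHO-K1 for sst3 and sst5. Stopped with ice-cold Hepes buffer pH 7.6 and centrifuged; washed pellet γ-counted. Nonspecific binding taken with 1 µM unlabeled SRIF analogue.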
Somatostatin receptor type 2, sequence (P30874 whole entry): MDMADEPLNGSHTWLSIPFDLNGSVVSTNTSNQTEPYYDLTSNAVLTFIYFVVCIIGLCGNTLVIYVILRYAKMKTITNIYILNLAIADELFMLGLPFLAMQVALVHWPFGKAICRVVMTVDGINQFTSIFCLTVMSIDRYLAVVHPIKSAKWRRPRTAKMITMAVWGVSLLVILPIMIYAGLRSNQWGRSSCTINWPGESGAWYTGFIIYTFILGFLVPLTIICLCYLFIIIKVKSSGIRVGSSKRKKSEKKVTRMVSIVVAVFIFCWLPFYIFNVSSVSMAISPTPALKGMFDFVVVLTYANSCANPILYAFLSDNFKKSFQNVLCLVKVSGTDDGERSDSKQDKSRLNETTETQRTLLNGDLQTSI

The target in test [4] is Somatostatin receptor type 3 (Homo sapiens, UniProt P32745). Kind of test: Inhibitory concentration against human somatostatin receptor type 3 in CHO-K1 cells. It is filed as cell-based. In short, it runs like this: as §2
Somatostatin receptor type 3, sequence (P32745 whole entry): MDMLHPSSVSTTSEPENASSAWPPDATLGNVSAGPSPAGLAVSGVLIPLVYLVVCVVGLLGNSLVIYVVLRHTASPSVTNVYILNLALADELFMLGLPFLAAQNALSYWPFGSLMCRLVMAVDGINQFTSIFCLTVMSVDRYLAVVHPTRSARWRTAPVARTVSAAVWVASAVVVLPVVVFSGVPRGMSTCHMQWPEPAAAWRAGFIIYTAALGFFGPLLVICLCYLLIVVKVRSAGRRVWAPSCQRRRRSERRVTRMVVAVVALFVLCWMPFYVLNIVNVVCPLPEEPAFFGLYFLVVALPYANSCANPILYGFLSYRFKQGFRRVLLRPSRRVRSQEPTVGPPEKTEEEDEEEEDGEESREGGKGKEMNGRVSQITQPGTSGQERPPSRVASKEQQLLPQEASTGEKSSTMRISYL
Test [5] addresses Somatostatin receptor type 5 (Homo sapiens, UniProt P35346). Kind of test: Inhibitory concentration against human somatostatin receptor type 5 in CHO-K1 cells. It is filed as cell-based. A digest of the protocol:
as §2

Test [6] is filed under the species Rattus norvegicus. Kind of test: Inhibitory concentration on GH release from rat pituitary cells. It is filed as functional, cell-based. The settings on record: Pituitary gland cell. A digest of the protocol: as §1
The species named for test [7] is Rattus norvegicus. Kind of test: Inhibitory concentration on PRL release from rat pituitary cells. Format: functional, cell-based. The settings on record: Pituitary gland cell. In short, it runs like this:
as §1

Molecules are shown by their SMILES. A value given as a limit tells only on which side of the number the result lay.

Somatostatin receptor type 5, sequence (P35346 whole entry): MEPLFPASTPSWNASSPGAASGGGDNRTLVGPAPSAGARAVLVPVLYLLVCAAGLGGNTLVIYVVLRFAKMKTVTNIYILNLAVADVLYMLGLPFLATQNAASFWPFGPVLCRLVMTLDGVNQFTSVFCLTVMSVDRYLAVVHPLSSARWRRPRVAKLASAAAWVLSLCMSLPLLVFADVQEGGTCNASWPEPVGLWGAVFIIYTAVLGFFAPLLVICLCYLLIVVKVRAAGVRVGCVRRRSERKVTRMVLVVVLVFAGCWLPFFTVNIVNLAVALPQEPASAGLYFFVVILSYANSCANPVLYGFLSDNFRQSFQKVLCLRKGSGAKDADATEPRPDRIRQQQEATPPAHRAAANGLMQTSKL

Consider `CC(C)[C@@H]1NC(=O)[C@H](CCCCN)NC(=O)[C@@H](Cc2c[nH]c3ccccc23)NC(=O)[C@H](Cc2ccc(O)c(I)c2)NC(=O)[C@@H](NC(=O)[C@H](N)Cc2ccc(N)cc2)CSSC[C@@H](C(=O)N[C@H](C(N)=O)[C@@H](C)O)NC1=O` [listing 1 of 2 here], for which the Inhibition worked out at 12% in the test filed under Rattus norvegicus [1] and 14% in the test filed under Rattus norvegicus [2].

Consider `CC(C)[C@@H]1NC(=O)[C@H](CCCCN)NC(=O)[C@@H](Cc2c[nH]c3ccccc23)NC(=O)[C@H](Cc2ccc(O)cc2)NC(=O)[C@@H](NC(=O)[C@H](N)Cc2ccc(N)cc2)CSSC[C@@H](C(=O)N[C@H](CC(=O)O)C(N)=O)NC1=O` [listing 1 of 2 here], for which the Inhibition in the test filed under Rattus norvegicus [1] was 18%; in the test listed under Rattus norvegicus [2], 11%.

Turning to `CC(C)[C@@H]1NC(=O)[C@H](CCCCN)NC(=O)[C@@H](Cc2c[nH]c3ccccc23)NC(=O)[C@H](Cc2ccc(O)cc2)NC(=O)[C@@H](NC(=O)[C@H](N)Cc2ccc(N)c(I)c2)CSSC[C@@H](C(=O)N[C@@H](CC(=O)O)C(N)=O)NC1=O` [listing 1 of 2 here], the Inhibition stood at 17% in the test listed under Rattus norvegicus [1] and 12% in the test filed under Rattus norvegicus [2].

Regarding `CC(C)[C@@H]1NC(=O)[C@H](CCCCN)NC(=O)[C@@H](Cc2c[nH]c3ccccc23)NC(=O)[C@H](Cc2ccc(O)c(I)c2)NC(=O)[C@@H](NC(=O)[C@H](N)Cc2ccc(N)c(I)c2)CSSC[C@@H](C(=O)N[C@@H](CC(=O)O)C(N)=O)NC1=O` [listing 1 of 2 here], the IC50 in test [3] was 1.9 nM; in test [4], over 1000 nM; in test [5], 2.9 nM.

As to `CC(C)[C@@H]1NC(=O)[C@H](CCCCN)NC(=O)[C@@H](Cc2c[nH]c3ccccc23)NC(=O)[C@H](Cc2ccc(O)cc2)NC(=O)[C@@H](NC(=O)[C@H](N)Cc2ccccc2)CSSC[C@@H](C(=O)N[C@@H](CC(=O)O)C(N)=O)NC1=O`, the IC50 in test [3] is 18.6 nM; in test [4] it was over 1000 nM; in the test listed under Rattus norvegicus [6] it was 1.1 nM.

For the compound `CC(C)[C@@H]1NC(=O)[C@H](CCCCN)NC(=O)[C@@H](Cc2c[nH]c3ccccc23)NC(=O)[C@H](Cc2ccc(O)cc2)NC(=O)[C@@H](NC(=O)[C@H](N)Cc2ccc(N)c(I)c2)CSSC[C@@H](C(=O)N[C@H](C(N)=O)[C@@H](C)O)NC1=O` [listing 1 of 2 here], the IC50 is 1.4 nM in test [3], over 1000 nM in test [4], 0.1 nM in the test listed under Rattus norvegicus [6] and 0.1 nM in the test listed under Rattus norvegicus [7].

Turning to `CC(C)[C@@H]1NC(=O)[C@H](CCCCN)NC(=O)[C@@H](Cc2c[nH]c3ccccc23)NC(=O)[C@H](Cc2ccc(O)cc2)NC(=O)[C@@H](NC(=O)[C@H](N)Cc2ccc(N)cc2)CSSC[C@@H](C(=O)N[C@H](C(N)=O)[C@@H](C)O)NC1=O` [listing 1 of 2 here], the Inhibition is 47% in the test listed under Rattus norvegicus [1] and 20% in the test listed under Rattus norvegicus [2].

In the case of `CC(C)[C@@H]1NC(=O)[C@H](CCCCN)NC(=O)[C@@H](Cc2c[nH]c3ccccc23)NC(=O)[C@H](Cc2ccc(O)cc2)NC(=O)[C@@H](NC(=O)[C@H](N)Cc2ccc(N)cc2)CSSC[C@@H](C(=O)N[C@@H](CC(=O)O)C(N)=O)NC1=O` [listing 1 of 2 here], the Inhibition in the test filed under Rattus norvegicus [1] was 41%; in the test filed under Rattus norvegicus [2] it was -9%.

As to `CC(C)[C@@H]1NC(=O)[C@H](CCCCN)NC(=O)[C@@H](Cc2c[nH]c3ccccc23)NC(=O)[C@H](Cc2ccc(O)c(I)c2)NC(=O)[C@@H](NC(=O)[C@H](N)Cc2ccc(N)cc2)CSSC[C@@H](C(=O)N[C@H](C(N)=O)[C@@H](C)O)NC1=O` [listing 2 of 2 here], the IC50 in test [3] is 6.2 nM; in test [4], over 1000 nM.

With `CC(C)[C@@H]1NC(=O)[C@H](CCCCN)NC(=O)[C@@H](Cc2c[nH]c3ccccc23)NC(=O)[C@H](Cc2ccc(O)c(I)c2)NC(=O)[C@@H](NC(=O)[C@H](N)Cc2ccc(N)c(I)c2)CSSC[C@@H](C(=O)N[C@H](C(N)=O)[C@@H](C)O)NC1=O` [listing 1 of 2 here], the IC50 was 0.63 nM in test [3], over 1000 nM in test [4], 0.15 nM in the test filed under Rattus norvegicus [6] and 0.23 nM in the test filed under Rattus norvegicus [7].

As for `CC(C)[C@@H]1NC(=O)[C@H](CCCCN)NC(=O)[C@@H](Cc2c[nH]c3ccccc23)NC(=O)[C@H](Cc2ccc(O)c(I)c2)NC(=O)[C@@H](NC(=O)[C@H](N)Cc2ccc(N)c(I)c2)CSSC[C@@H](C(=O)N[C@@H](CC(=O)O)C(N)=O)NC1=O` [listing 2 of 2 here], the Inhibition came to 55% in the test listed under Rattus norvegicus [1] and 15% in the test filed under Rattus norvegicus [2].

With `C[C@H](N)C(=O)NCC(=O)N[C@H]1CSSC[C@@H](C(=O)O)NC(=O)[C@H](CO)NC(=O)[C@H]([C@@H](C)O)NC(=O)[C@H](Cc2ccccc2)NC(=O)[C@H]([C@@H](C)O)NC(=O)[C@H](CCCCN)NC(=O)[C@H](Cc2c[nH]c3ccccc23)NC(=O)[C@H](Cc2ccccc2)NC(=O)[C@H](Cc2ccccc2)NC(=O)[C@H](CC(N)=O)NC(=O)[C@H](CCCCN)NC1=O` [SOMATOSTATIN], the IC50 is 0.1 nM in the test listed under Rattus norvegicus [6] and 0.2 nM in the test filed under Rattus norvegicus [7]. In addition, the Inhibition in the test filed under Rattus norvegicus [1] is recorded as 66%; in the test filed under Rattus norvegicus [2], 30%.

Take `CC(C)[C@@H]1NC(=O)[C@H](CCCCN)NC(=O)[C@@H](Cc2c[nH]c3ccccc23)NC(=O)[C@H](Cc2ccc(O)cc2)NC(=O)[C@@H](NC(=O)[C@H](N)Cc2ccc(N)cc2)CSSC[C@@H](C(=O)N[C@@H](CC(=O)O)C(N)=O)NC1=O` [listing 2 of 2 here]: the half-maximal inhibitory concentration (IC50) in test [3] is 11 nM; in test [4] it was over 1000 nM; in test [5], 54 nM; in the test listed under Rattus norvegicus [6] it was 14.8 nM; in the test filed under Rattus norvegicus [7], 26 nM.

`CC(C)[C@@H]1NC(=O)[C@H](CCCCN)NC(=O)[C@@H](Cc2c[nH]c3ccccc23)NC(=O)[C@H](Cc2ccc(O)c(I)c2)NC(=O)[C@@H](NC(=O)[C@H](N)Cc2ccc(N)c(I)c2)CSSC[C@@H](C(=O)N[C@H](C(N)=O)[C@@H](C)O)NC1=O` [listing 2 of 2 here]: the values for the Inhibition in the test listed under Rattus norvegicus [1] and in the test filed under Rattus norvegicus [2] were 58% and 29%, respectively.

For `CC(C)[C@@H]1NC(=O)[C@H](CCCCN)NC(=O)[C@@H](Cc2c[nH]c3ccccc23)NC(=O)[C@H](Cc2ccc(O)cc2)NC(=O)[C@@H](NC(=O)[C@H](N)Cc2ccc(N)c(I)c2)CSSC[C@@H](C(=O)N[C@@H](CC(=O)O)C(N)=O)NC1=O` [listing 2 of 2 here], the results for the IC50 in test [3], in test [4] and in test [5] were 12 nM, over 1000 nM and 74 nM, respectively.

Consider `CC(C)[C@@H]1NC(=O)[C@H](CCCCN)NC(=O)[C@@H](Cc2c[nH]c3ccccc23)NC(=O)[C@H](Cc2ccc(O)cc2)NC(=O)[C@@H](NC(=O)[C@H](N)Cc2ccc(N)cc2)CSSC[C@@H](C(=O)N[C@H](C(N)=O)[C@@H](C)O)NC1=O` [listing 2 of 2 here], for which the half-maximal inhibitory concentration (IC50) in test [3] was 1.6 nM; in test [4], over 1000 nM; in the test filed under Rattus norvegicus [6], 0.08 nM; in the test listed under Rattus norvegicus [7] it was 2.2 nM.

For `CC(C)[C@@H]1NC(=O)[C@H](CCCCN)NC(=O)[C@@H](Cc2c[nH]c3ccccc23)NC(=O)[C@H](Cc2ccc(O)cc2)NC(=O)[C@@H](NC(=O)[C@H](N)Cc2ccc(N)c(I)c2)CSSC[C@@H](C(=O)N[C@H](C(N)=O)[C@@H](C)O)NC1=O` [listing 2 of 2 here], the Inhibition is 60% in the test listed under Rattus norvegicus [1] and 35% in the test listed under Rattus norvegicus [2].

Take `CC(C)[C@@H]1NC(=O)[C@H](CCCCN)NC(=O)[C@@H](Cc2c[nH]c3ccccc23)NC(=O)[C@H](Cc2ccc(O)cc2)NC(=O)[C@@H](NC(=O)[C@H](N)Cc2ccc(N)cc2)CSSC[C@@H](C(=O)N[C@@H](C(N)=O)[C@H](C)O)NC1=O` [listing 1 of 2 here]: the Inhibition is -11% in the test filed under Rattus norvegicus [1] and 8% in the test listed under Rattus norvegicus [2].

Turning to `CC(C)[C@@H]1NC(=O)[C@H](CCCCN)NC(=O)[C@@H](Cc2c[nH]c3ccccc23)NC(=O)[C@H](Cc2ccc(O)cc2)NC(=O)[C@@H](NC(=O)[C@H](N)Cc2ccc(N)cc2)CSSC[C@@H](C(=O)N[C@H](CC(=O)O)C(N)=O)NC1=O` [listing 2 of 2 here], the IC50 in test [3] is 1.1 nM; in test [4], over 1000 nM; in test [5], 30 nM; in the test filed under Rattus norvegicus [7], over 100 nM.

Consider `CC(C)[C@@H]1NC(=O)[C@H](CCCCN)NC(=O)[C@@H](Cc2c[nH]c3ccccc23)NC(=O)[C@H](Cc2ccc(O)cc2)NC(=O)[C@@H](NC(=O)[C@H](N)Cc2ccc(N)cc2)CSSC[C@@H](C(=O)N[C@@H](C(N)=O)[C@H](C)O)NC1=O` [listing 2 of 2 here], for which the results for the half-inhibitory concentration (IC50) in test [3] and in test [4] were 17 nM and over 1000 nM, respectively.

Broadly, the Inhibition is the relative decrease from the control value, in per cent. By IC50 is commonly meant the concentration at which inhibition is half-maximal.
